ChEMBL document CHEMBL1157576, “Development of selective and reversible pyrazoline based MAO-A inhibitors: Synthesis, biological evaluation and docking studies” (Bioorg Med Chem, 2010)

How the values were obtained:
Format in all cases: tissue-based
[1] = target: T1, Amine oxidase [flavin-containing] B (Rattus norvegicus, UniProt P19643); experiment: Competitive inhibition of MAOB in rat liver homogenate after 60 mins by Lineweaver-Burke plot analysis; settings: read-out: Kic
T1 sequence (P19643 whole entry): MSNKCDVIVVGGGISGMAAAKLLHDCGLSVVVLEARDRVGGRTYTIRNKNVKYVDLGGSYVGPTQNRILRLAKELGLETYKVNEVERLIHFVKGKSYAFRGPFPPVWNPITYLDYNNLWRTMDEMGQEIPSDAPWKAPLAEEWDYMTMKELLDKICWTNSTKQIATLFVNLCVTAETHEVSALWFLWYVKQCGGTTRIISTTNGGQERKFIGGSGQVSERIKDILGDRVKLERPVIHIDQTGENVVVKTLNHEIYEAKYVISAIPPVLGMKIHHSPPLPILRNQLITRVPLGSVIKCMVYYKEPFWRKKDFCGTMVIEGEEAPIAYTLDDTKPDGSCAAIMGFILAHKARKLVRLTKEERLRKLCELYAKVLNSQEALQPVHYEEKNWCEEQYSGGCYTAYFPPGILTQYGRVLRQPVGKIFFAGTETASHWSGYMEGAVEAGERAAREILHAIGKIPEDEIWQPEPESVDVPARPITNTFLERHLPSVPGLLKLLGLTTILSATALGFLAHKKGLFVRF

[2] = target: T2, Amine oxidase [flavin-containing] A (Rattus norvegicus, UniProt P21396); experiment: Competitive inhibition of MAOA in rat liver homogenate after 60 mins by Lineweaver-Burke plot analysis; settings: read-out: Kic
T2 sequence (P21396 whole entry): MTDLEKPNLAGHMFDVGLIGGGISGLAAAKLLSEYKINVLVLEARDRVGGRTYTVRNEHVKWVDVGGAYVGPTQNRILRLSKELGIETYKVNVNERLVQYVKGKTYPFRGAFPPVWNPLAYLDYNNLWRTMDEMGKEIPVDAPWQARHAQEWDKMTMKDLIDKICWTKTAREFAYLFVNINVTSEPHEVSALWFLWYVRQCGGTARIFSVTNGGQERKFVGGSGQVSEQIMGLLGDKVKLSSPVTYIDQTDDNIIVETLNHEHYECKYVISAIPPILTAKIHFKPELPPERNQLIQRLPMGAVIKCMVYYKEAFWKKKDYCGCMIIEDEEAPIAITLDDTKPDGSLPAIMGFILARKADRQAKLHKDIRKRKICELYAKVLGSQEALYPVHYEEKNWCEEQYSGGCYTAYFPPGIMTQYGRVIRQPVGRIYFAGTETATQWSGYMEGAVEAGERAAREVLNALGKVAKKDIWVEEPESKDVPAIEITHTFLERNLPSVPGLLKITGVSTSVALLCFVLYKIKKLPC

[3] = target: T2, Amine oxidase [flavin-containing] A; experiment: Reversible inhibition of MAOA in rat liver homogenate assessed as recovery of enzyme activity at 1 to 1000 uM up to 24 hrs by dialysis
Procedure, shortened: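 Rat liver MAO was incubated with compound (1–1000 µM, DMSO ≤1%) at 37 °C for 0–60 min. It was then dialysed for 24 h at 37 °C against potassium phosphate buffer, pH 7.6. Recovered activity was measured by the Holt coupled assay using p-tyramine, with absorbance read at 498 nm.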

SMILES | Ki [1] | Ki [2] | Activity [3]
COc1cccc(NC(=S)N2N=C(c3ccc(O)cc3)CC2c2cccs2)c1 (configuration not stated) | 1100 µM | 0.181 µM | Active
Oc1ccc(C2=NN(C(=S)Nc3ccccc3)C(c3ccco3)C2)cc1 (configuration not stated) | 778 µM | 0.701 µM | Active
COc1ccccc1NC(=S)N1N=C(c2ccc(O)cc2)CC1c1cccs1 (configuration not stated) | 44 µM | 0.301 µM | Active
Cc1ccc(NC(=S)N2N=C(c3ccc(O)cc3)CC2c2ccco2)cc1 (configuration not stated) | 5010 µM | 0.48 µM | Active
Cc1ccc(NC(=S)N2N=C(c3ccc(O)cc3)CC2c2cccs2)cc1 (configuration not stated) | 71.5 µM | 0.351 µM | Active
Cc1cccc(NC(=S)N2N=C(c3ccc(O)cc3)CC2c2cccs2)c1 (configuration not stated) | 2210 µM | 0.15 µM | Active
COc1ccc(NC(=S)N2N=C(c3ccc(O)cc3)CC2c2cccs2)cc1 (configuration not stated) | 7150 µM | 0.501 µM | Active
COc1ccc(NC(=S)N2N=C(c3ccc(O)cc3)CC2c2ccco2)cc1 (configuration not stated) | 1060 µM | 0.95 µM | Active
COc1cccc(NC(=S)N2N=C(c3ccc(O)cc3)CC2c2ccco2)c1 (configuration not stated) | 460 µM | 0.176 µM | Active
Cc1ccccc1NC(=S)N1N=C(c2ccc(O)cc2)CC1c1ccco1 (configuration not stated) | 28.8 µM | 0.231 µM | Active
Cc1ccccc1NC(=S)N1N=C(c2ccc(O)cc2)CC1c1cccs1 (configuration not stated) | 70.2 µM | 0.281 µM | Active
Oc1ccc(C2=NN(C(=S)Nc3ccccc3)C(c3cccs3)C2)cc1 (configuration not stated) | 47 µM | 0.48 µM | Active
COc1ccccc1NC(=S)N1N=C(c2ccc(O)cc2)CC1c1ccco1 (configuration not stated) | 174 µM | 0.755 µM | Active
Cc1cccc(NC(=S)N2N=C(c3ccc(O)cc3)CC2c2ccco2)c1 (configuration not stated) | 580 µM | 0.591 µM | Active
